Laboratory results from ChEMBL document CHEMBL3297648, “Diterpenoids from the Chinese liverwort Heteroscyphus tener and their antiproliferative effects” (J Nat Prod, 2014).
Active and inactive are the calls of the source. The rule behind the calls is not given here.

Key:
[1] = target: Serine/threonine-protein kinase ATR (Homo sapiens) (UniProt Q13535); assay: Activation of ATR in human PC3 cells assessed as ChK1 phosphorylation at Ser296 at 20 uM after 12 hrs by western blot analysis; type: cell-based; conditions: PC-3
Sequence of Serine/threonine-protein kinase ATR (Homo sapiens) (Q13535 whole entry, looked up): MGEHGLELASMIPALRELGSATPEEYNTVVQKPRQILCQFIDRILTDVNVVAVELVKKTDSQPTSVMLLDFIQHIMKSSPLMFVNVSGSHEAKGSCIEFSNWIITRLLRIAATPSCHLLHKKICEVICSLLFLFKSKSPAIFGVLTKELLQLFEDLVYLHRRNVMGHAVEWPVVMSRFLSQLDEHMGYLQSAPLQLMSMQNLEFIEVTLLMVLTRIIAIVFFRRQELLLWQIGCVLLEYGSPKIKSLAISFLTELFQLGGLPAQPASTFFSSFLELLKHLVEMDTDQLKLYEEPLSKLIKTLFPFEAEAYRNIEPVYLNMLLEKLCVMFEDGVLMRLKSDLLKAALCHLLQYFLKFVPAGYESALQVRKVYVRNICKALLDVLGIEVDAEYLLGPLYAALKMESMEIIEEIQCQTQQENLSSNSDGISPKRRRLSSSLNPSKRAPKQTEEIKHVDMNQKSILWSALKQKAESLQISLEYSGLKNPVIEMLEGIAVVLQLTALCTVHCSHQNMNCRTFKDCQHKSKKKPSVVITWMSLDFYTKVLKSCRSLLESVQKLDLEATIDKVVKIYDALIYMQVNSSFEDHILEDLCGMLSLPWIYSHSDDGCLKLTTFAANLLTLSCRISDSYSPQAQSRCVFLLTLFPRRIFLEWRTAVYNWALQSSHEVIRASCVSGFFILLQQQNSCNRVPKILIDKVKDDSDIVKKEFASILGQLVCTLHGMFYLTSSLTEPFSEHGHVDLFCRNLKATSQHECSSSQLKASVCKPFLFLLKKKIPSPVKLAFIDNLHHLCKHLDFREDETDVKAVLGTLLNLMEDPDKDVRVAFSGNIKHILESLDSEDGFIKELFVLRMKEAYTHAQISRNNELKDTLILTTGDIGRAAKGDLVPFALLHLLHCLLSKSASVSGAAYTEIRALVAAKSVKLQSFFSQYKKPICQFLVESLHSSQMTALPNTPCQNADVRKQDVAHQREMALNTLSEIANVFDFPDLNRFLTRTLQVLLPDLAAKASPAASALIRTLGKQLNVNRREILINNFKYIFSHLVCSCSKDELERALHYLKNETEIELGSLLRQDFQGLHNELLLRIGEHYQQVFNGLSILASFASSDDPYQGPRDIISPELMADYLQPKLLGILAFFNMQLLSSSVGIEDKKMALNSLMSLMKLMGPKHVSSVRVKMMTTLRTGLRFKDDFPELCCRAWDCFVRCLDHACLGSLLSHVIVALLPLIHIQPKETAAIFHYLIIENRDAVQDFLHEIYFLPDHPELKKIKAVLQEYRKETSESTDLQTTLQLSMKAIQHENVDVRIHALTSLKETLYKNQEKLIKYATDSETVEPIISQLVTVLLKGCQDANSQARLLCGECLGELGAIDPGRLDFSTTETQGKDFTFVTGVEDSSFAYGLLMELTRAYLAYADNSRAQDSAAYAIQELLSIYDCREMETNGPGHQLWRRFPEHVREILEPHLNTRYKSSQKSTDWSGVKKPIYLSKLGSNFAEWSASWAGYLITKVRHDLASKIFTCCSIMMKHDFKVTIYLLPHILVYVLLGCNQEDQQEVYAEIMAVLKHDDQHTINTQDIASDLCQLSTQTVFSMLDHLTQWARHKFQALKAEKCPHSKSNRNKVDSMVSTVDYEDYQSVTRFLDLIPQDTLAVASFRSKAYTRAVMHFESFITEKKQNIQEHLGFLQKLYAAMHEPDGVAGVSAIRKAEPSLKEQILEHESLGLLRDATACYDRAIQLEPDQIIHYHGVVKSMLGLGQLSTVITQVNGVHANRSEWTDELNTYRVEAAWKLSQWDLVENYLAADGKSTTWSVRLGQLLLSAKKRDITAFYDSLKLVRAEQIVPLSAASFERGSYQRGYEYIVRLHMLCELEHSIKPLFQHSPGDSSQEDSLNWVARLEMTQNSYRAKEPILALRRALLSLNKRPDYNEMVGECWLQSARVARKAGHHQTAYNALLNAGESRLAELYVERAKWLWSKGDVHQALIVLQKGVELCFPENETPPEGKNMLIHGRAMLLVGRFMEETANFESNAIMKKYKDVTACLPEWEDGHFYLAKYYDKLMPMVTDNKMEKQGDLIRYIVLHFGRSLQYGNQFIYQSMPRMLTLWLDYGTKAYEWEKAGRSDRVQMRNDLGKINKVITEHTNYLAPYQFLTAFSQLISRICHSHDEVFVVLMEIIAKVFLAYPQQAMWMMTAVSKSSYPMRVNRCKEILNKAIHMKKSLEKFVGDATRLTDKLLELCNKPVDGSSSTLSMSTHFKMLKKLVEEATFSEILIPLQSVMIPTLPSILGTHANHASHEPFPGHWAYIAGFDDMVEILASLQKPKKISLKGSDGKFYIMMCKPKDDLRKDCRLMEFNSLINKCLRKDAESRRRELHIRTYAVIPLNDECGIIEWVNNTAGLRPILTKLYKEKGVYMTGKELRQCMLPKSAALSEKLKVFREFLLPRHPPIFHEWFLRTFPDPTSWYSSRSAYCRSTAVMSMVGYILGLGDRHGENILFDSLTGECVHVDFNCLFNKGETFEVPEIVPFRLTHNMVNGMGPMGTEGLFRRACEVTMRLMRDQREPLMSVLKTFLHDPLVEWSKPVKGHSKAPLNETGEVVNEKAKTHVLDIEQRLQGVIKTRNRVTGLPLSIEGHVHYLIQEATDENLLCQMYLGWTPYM
Summary of the method: (§1)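 Cells treated at 20 μM for various times, lysed in RIPA buffer with protease/phosphatase inhibitors, protein quantified by BCA. Equal protein run on 12% SDS-PAGE, transferred to nitrocellulose, blocked 1 h in 5% milk/TBST, primary antibodies overnight at 4 °C, secondary 1:2000 for 45 min, ECL detection on film. GAPDH used as loading control.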

[2] = target: Serine/threonine-protein kinase ATR (Homo sapiens) (UniProt Q13535); assay: Activation of ATR in human DU145 cells assessed as ChK1 phosphorylation at Ser296 at 20 uM after 12 hrs by western blot analysis; type: cell-based; conditions: DU-145; summary of the method: as §1
[3] = Decrease in ChK1 protein expression in human DU145 cells at 20 uM after 2 to 48 hrs by western blot analysis; type: functional, cell-based; conditions: DU-145; summary of the method: as §1
[4] = Decrease in BRCA1 protein expression in human PC3 cells at 20 uM after 2 to 48 hrs by western blot analysis; type: functional, cell-based; conditions: PC-3; summary of the method: as §1
[5] = target: Breast cancer type 1 susceptibility protein (Homo sapiens) (UniProt P38398); assay: Inactivation of BRCA1 in human DU145 cells assessed as decline in BRCA1 phosphorylation at Ser1524 at 20 uM by western blot analysis; type: cell-based; conditions: DU-145; summary of the method: as §1
Sequence of Breast cancer type 1 susceptibility protein (Homo sapiens) (P38398 whole entry, looked up): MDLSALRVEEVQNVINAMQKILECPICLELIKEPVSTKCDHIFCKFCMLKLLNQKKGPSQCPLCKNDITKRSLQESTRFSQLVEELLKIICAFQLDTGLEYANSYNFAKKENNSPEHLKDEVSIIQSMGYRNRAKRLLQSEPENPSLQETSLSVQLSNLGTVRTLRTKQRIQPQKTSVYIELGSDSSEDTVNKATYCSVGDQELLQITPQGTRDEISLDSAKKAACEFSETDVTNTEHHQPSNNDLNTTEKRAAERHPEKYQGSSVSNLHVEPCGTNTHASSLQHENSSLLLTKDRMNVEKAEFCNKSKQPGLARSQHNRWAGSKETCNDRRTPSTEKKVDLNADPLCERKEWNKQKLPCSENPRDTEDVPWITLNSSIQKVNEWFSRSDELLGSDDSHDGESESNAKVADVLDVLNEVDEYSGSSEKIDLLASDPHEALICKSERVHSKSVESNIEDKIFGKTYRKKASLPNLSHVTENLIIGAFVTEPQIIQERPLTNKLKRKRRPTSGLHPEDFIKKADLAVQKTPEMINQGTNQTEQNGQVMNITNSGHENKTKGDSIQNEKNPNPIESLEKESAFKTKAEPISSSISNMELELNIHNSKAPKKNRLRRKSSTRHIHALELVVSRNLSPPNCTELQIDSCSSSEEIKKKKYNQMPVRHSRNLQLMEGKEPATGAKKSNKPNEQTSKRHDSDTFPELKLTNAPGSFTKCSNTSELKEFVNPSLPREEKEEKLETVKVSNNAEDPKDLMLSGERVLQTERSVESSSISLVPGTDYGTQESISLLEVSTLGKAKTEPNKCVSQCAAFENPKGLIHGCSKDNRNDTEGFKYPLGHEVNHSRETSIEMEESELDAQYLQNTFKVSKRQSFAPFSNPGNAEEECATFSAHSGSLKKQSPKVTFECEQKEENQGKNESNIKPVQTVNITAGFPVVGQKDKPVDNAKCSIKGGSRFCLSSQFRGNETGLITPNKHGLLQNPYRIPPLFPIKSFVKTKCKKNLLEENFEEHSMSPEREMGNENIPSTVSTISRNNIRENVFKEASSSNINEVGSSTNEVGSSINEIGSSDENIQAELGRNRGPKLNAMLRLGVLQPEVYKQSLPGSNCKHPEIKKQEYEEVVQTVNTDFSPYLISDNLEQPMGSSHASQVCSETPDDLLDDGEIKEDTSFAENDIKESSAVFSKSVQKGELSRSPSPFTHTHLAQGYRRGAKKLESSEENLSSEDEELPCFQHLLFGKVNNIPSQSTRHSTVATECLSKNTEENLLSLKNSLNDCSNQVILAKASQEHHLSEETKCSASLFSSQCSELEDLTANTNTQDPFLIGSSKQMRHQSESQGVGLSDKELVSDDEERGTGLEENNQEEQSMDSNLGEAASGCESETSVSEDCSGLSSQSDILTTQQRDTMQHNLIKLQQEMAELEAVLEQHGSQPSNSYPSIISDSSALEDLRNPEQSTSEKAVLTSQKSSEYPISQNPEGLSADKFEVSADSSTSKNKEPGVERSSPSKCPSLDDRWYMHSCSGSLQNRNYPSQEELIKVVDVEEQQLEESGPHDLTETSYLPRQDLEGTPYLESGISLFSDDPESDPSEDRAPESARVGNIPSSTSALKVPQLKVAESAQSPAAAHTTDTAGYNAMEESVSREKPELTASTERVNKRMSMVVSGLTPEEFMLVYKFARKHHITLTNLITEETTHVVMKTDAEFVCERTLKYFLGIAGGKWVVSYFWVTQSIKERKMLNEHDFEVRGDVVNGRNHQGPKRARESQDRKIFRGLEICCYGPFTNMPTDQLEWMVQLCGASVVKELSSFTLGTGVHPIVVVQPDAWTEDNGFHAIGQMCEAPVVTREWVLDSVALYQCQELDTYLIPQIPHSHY

DU-145 [6] = assay: Cell cycle arrest at G0/G1 phase in human DU145 cells after 24 hrs by propidium iodide staining based flow cytometry; type: functional
[7] = Cell cycle arrest at G0/G1 phase in human PC3 cells after 24 hrs by propidium iodide staining based flow cytometry; type: functional; conditions: PC-3
DU-145 [8] = assay: Antiproliferative activity against human DU145 cells assessed as inhibition of cell viability after 24 hrs by MTT assay; type: functional, cell-based; conditions: DU-145, 24 h
Summary of the method: (§2)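 Cells grown to 50–70% confluence (RWPE1 in K-SFM with pituitary extract and EGF; the other lines in RPMI 1640 with 10% FBS), 5% CO2, 37 °C. Treated for 24 h with DMSO vehicle, compounds, or cisplatin as positive control. MTT (5 mg/mL) added for 4 h, formazan dissolved in DMSO, absorbance read at 570 nm. Viability taken relative to untreated cells after blank subtraction, IC50 fitted from % viability, at least three experiments.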

K562 = assay: Antiproliferative activity against human K562 cells assessed as inhibition of cell viability after 24 hrs by MTT assay; type: functional, cell-based; conditions: K562, 24 h; summary of the method: as §2
A549 = assay: Antiproliferative activity against human A549 cells assessed as inhibition of cell viability after 24 hrs by MTT assay; type: functional, cell-based; conditions: A549, 24 h; summary of the method: as §2
[9] = Cell cycle arrest in human PC3 cells assessed as accumulation at subG1 phase at 10 uM after 24 hrs by propidium iodide staining based flow cytometry (reference value: 0.13%); type: functional; conditions: PC-3
DU-145 [10] = assay: Cell cycle arrest in human DU145 cells assessed as accumulation at subG1 phase at 10 uM after 24 hrs by propidium iodide staining based flow cytometry (reference value: 0.28%); type: functional
DU-145 [11] = assay: Cell cycle arrest in human DU145 cells assessed as accumulation at G2/M phase at 10 uM after 24 hrs by propidium iodide staining based flow cytometry (reference value: 10.44%); type: functional
DU-145 [12] = assay: Cell cycle arrest in human DU145 cells assessed as accumulation at G0/G1 phase at 20 uM after 24 hrs by propidium iodide staining based flow cytometry (reference value: 63.34%); type: functional
[13] = Decrease in cyclin E protein expression in human DU145 cells by western blot analysis; type: functional, cell-based; conditions: DU-145, TDE = time-dependent effect
Summary of the method: (§3)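 Western blot of cyclin D1, cyclin E, Cdk4 and p21 in PC3 and DU145 lysates. Lysis in RIPA buffer plus protease inhibitors, BCA quantification, 12% SDS-PAGE, nitrocellulose transfer, milk block, primaries overnight at 4 °C, secondary 1:2000 for 45 min, ECL read-out. GAPDH served as loading control.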

[14] = Decrease in Cdk4 protein expression in human PC3 cells after 2 to 48 hrs by western blot analysis; type: functional, cell-based; conditions: PC-3; summary of the method: as §3
PC-3 [15] = assay: Induction of apoptosis in human PC3 cells assessed as necrotic cells at 20 uM after 4 hrs by Annexin V-FITC/propidium iodide staining based flow cytometry (reference value: 0.98%); type: functional
Summary of the method: (§4)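 Cells seeded in 6-well plates for 24 h, then given 20 μM for the stated times. Cells were trypsinized, PBS-washed, stained with annexin V-FITC/PI, and analysed immediately by flow cytometry. Means ± SD of three independent experiments; Student's t test against untreated control.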

PC-3 [16] = assay: Induction of apoptosis in human PC3 cells assessed as early apoptotic cells at 20 uM after 8 hrs by Annexin V-FITC/propidium iodide staining based flow cytometry (reference value: 0.79%); type: functional; summary of the method: as §4
PC-3 [17] = assay: Induction of apoptosis in human PC3 cells assessed as late apoptotic cells at 20 uM after 12 hrs by Annexin V-FITC/propidium iodide staining based flow cytometry (reference value: 7.92%); type: functional; summary of the method: as §4
PC-3 [18] = assay: Induction of apoptosis in human PC3 cells assessed as early apoptotic cells at 20 uM after 24 hrs by Annexin V-FITC/propidium iodide staining based flow cytometry (reference value: 0.79%); type: functional; summary of the method: as §4
DU-145 [19] = assay: Induction of apoptosis in human DU145 cells assessed as early apoptotic cells at 20 uM after 4 hrs by Annexin V-FITC/propidium iodide staining based flow cytometry (reference value: 1.60%); type: functional; summary of the method: as §4
DU-145 [20] = assay: Induction of apoptosis in human DU145 cells assessed as necrotic cells at 20 uM after 8 hrs by Annexin V-FITC/propidium iodide staining based flow cytometry (reference value: 0.21%); type: functional; summary of the method: as §4
DU-145 [21] = assay: Induction of apoptosis in human DU145 cells assessed as late apoptotic cells at 20 uM after 24 hrs by Annexin V-FITC/propidium iodide staining based flow cytometry (reference value: 1.53%); type: functional; summary of the method: as §4
DU-145 [22] = assay: Induction of apoptosis in human DU145 cells assessed as necrotic cells at 20 uM after 24 hrs by Annexin V-FITC/propidium iodide staining based flow cytometry (reference value: 0.21%); type: functional; summary of the method: as §4
DU-145 [23] = assay: Induction of apoptosis in human DU145 cells at 20 uM by Annexin V-FITC/propidium iodide staining based flow cytometry; type: functional, cell-based; conditions: TDE = time-dependent effect; summary of the method: as §4
PC-3 [24] = assay: Induction of ROS generation in human PC3 cells at 20 uM after 30 mins to 4 hrs by DCFH-DA staining based flow cytometry; type: functional, cell-based
Summary of the method: (§5)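 Cells in RPMI 1640 with 10% FBS, 5% CO2, 37 °C, treated at 50−70% confluence (DMSO vehicle). After exposure, cells were loaded with 10 μM DCFH-DA for 30 min at 37 °C, washed, resuspended in PBS, and read at once by flow cytometry. For NAC runs, cells got 5 mM NAC 1 h before compound. ROS reported as ratio relative to untreated control.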

PC-3 [25] = assay: Induction of ROS generation in human PC3 cells at 20 uM after 6 hrs by DCFH-DA staining based flow cytometry; type: functional, cell-based; summary of the method: as §5
DU-145 [26] = assay: Induction of ROS generation in human DU145 cells at 20 uM pretreated for 1 hr with 5 mM antioxidant NAC measured after 24 hrs by DCFH-DA staining based flow cytometry; type: functional, cell-based; summary of the method: as §5

C=C[C@@](C)(O)CC[C@@H]1C(C)=CC[C@@H]2C(C)(C)CCC[C@@]12C
Activity [1]: Active | Activity [2]: Active | inhibition [3]: Active | inhibition [4]: inactive | inhibition [5]: Active | Activity (DU-145 [6]): Dose-dependent effect | Activity [7]: Dose-dependent effect | IC50 (DU-145 [8]): 28.5 µM | IC50 (K562): 15.8 µM | IC50 (A549): > 40 µM | Activity [9]: 1.94% | Activity (DU-145 [10]): 1.97% | Activity (DU-145 [11]): 8.38% | Activity (DU-145 [12]): 75.55% | inhibition [13]: tde | inhibition [14]: Active | Activity (PC-3 [15]): 2.75% | Activity (PC-3 [16]): 2.27% | Activity (PC-3 [17]): 12.66% | Activity (PC-3 [18]): 1.61% | Activity (DU-145 [19]): 4% | Activity (DU-145 [20]): 2.44% | Activity (DU-145 [21]): 15.33% | Activity (DU-145 [22]): 4.55% | Activity (DU-145 [23]): tde | Activity (PC-3 [24]): Active | Activity (PC-3 [25]): inactive | Activity (DU-145 [26]): inactive
